We go through 21 molecules from ChEMBL document CHEMBL1153848, “Design and synthesis of azolopyrimidoquinolines, pyrimidoquinazolines as anti-oxidant, anti-inflammatory and analgesic activities” (2009).

One assay has as its system Brain. In words: Antioxidant activity in Sprague-Dawley rat brain assessed as inhibition of lipid peroxidation. The assay is classed as functional, tissue-based.
Assay [1] concerns Mus musculus. The experiment in a line: Peripheral analgesic activity in Swiss albino mouse assessed as protection against acetic acid-induced writhing response at 20 mg/kg, po administered 30 mins before acetic acid challenge measured after 30 mins relative to control. The assay is classed as functional. On the technique in general: Writhing tests count abdominal constrictions after an irritant is injected.

For assay [2], the system named is Rattus norvegicus. In words: Antiinflammatory activity in Sprague-Dawley rat assessed as protection against carrageenan-induced hind paw edema at 20 mg/kg, po administered 1 hr before carrageenan challenge measured after 3 hrs. The assay is classed as functional. The procedure, abridged:
(§1)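 Adult female albino rats (150–180 g), fasted 18 h, six per group. Aqueous suspension in distilled water given orally at 20 mg/kg 1 h before subplantar injection of 0.1 mL 1% w/v carrageenan into the left hind paw. Vehicle controls got 0.5 mL water; diclofenac sodium 20 mg/kg po was the reference. Paw volume was measured by mercury plethysmometer before injection and hourly for 4 h. Inhibition = (Ec−Et)/Ec, with edema = (Vt−V0)/V0.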

The test system of assay [3] is Mus musculus. In words: Peripheral analgesic activity in Swiss albino mouse assessed as protection against acetic acid-induced writhing response at 20 mg/kg, po administered 30 mins before acetic acid challenge measured after 1 hr relative to control. Format: functional.
For assay [4], the system named is Rattus norvegicus. In words: Antiinflammatory activity in Sprague-Dawley rat assessed as protection against carrageenan-induced hind paw edema at 20 mg/kg, po administered 1 hr before carrageenan challenge measured after 1 hr. The assay is classed as functional. The essentials:
as §1
On the technique in general: Carrageenan injected into the paw causes an acute inflammation.

In assay [5] the test system is Mus musculus. The experiment in a line: Peripheral analgesic activity in Swiss albino mouse assessed as protection against acetic acid-induced writhing response at 20 mg/kg, po administered 30 mins before acetic acid challenge measured after 3 hrs relative to control. Format: functional.
The subject of assay [6] is Mus musculus. In words: Peripheral analgesic activity in Swiss albino mouse assessed as protection against acetic acid-induced writhing response at 20 mg/kg, po administered 30 mins before acetic acid challenge measured after 2 hrs relative to control. The assay is classed as functional.
For the next assay, the system named is Kidney. In words: Antioxidant activity in Sprague-Dawley rat kidney assessed as inhibition of lipid peroxidation. The assay is classed as functional, tissue-based.
The subject of assay [7] is Mus musculus. In words: Central analgesic activity in Swiss albino mouse assessed as thermal stimuli reaction time at 20 mg/kg, po after 60 mins by hot plate method. The assay is classed as functional. The procedure, abridged:
(§2)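 Swiss mice of both sexes (25–30 g), six per group, on a hot plate held at 53 ± 0.5 °C. Latency was timed to hind-paw licking or jumping, with a 60 s cut-off. It was measured before dosing, then at 15, 30, 60 and 90 min after an oral aqueous suspension at 20 mg/kg. Controls were untreated; oral diclofenac sodium 20 mg/kg was the reference.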
A general note: Thermal pain tests record how soon the animal reacts.

Assay [8] relates to Rattus norvegicus. In words: Antiinflammatory activity in Sprague-Dawley rat assessed as protection against carrageenan-induced hind paw edema at 20 mg/kg, po administered 1 hr before carrageenan challenge measured after 2 hrs. Format: functional. The essentials: as §1
In assay [9] the test system is Mus musculus. In words: Central analgesic activity in Swiss albino mouse assessed as thermal stimuli reaction time at 20 mg/kg, po after 30 mins by hot plate method. The assay is classed as functional. The essentials: as §2
For assay [10], the system named is Mus musculus. In words: Central analgesic activity in Swiss albino mouse assessed as thermal stimuli reaction time at 20 mg/kg, po after 90 mins by hot plate method. Format: functional. The essentials:
as §2

Assay [11] can be described thus: Antioxidant activity assessed as ABTS radical scavenging activity at 2 mM. The assay is classed as functional. The essentials: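 ABTS radical scavenging, read as the fall in colour absorbance after MeOH/phosphate buffer (1:1) is added. % inhibition = (A_control − A_test)/A_control × 100. The negative control uses MeOH/phosphate buffer (1:1) in place of compound, the blank omits ABTS, and ascorbic acid is the positive control.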

Assay [12] is described as follows: Antioxidant activity in Sprague-Dawley rat erythrocytes assessed as peroxyl radical-induced hemolysis after 1 hr. The assay is classed as functional, Erythrocyte.

Active and inactive are the calls of the source.

Turning to `CSC1=Nc2nc3c(c(-c4ccc(Cl)cc4)c2C(N2CCOCC2)N1)CCC/C3=C/c1ccc(Cl)cc1` (configuration not stated), the outcome with Brain and in the assay with Kidney was Active. Besides, the Activity came to 45.2% in the assay with Mus musculus [1]; 37.3% in the assay with Rattus norvegicus [2]; 47% in the assay with Mus musculus [3]; 39.2% in the assay with Rattus norvegicus [4]; 27.8% in the assay on Mus musculus [5]; 45.2% with Mus musculus [6]. The Activity in the assay on Mus musculus [7] came out at 10.98 min; with Rattus norvegicus [8], 47.1%; with Mus musculus [9], 8.65 min; with Mus musculus [10] it was 11.12 min.
By inhibition is commonly meant the change of the read-out against control, counted positive when it falls. For `COc1ccc(/C=C/C(=O)c2sc3nc4nc5c(c(-c6ccc(Cl)cc6)c4c(=O)n3c2C)CCC/C5=C/c2ccc(Cl)cc2)cc1`, the inhibition in [11] is 22.2%. Also, the outcome with Brain and in the assay with Kidney was Active. Moreover, in assay [12], the Activity came to 5.9%.
Turning to `CCSc1nc2nc3c(c(-c4ccc(Cl)cc4)c2c(=O)n1CC)CCC/C3=C/c1ccc(Cl)cc1`, the inhibition in assay [11] is 35.2%. Moreover, the outcome in the assay with Brain and in the assay on Kidney was Active. Also, the Activity in [12] amounted to 30.75%.
Take `O=C([O-])Cc1ccccc1Nc1c(Cl)cccc1Cl.[Na+]` [DICLOFENAC SODIUM]: the Activity turned out to be 46% with Mus musculus [1]; 42% with Rattus norvegicus [2]; 55.2% with Mus musculus [3]; 52.4% with Rattus norvegicus [4]; 39% in the assay on Mus musculus [5]; 62% in the assay on Mus musculus [6]. The Activity is 11.4 min with Mus musculus [7], 60.3% in the assay on Rattus norvegicus [8], 10 min in the assay with Mus musculus [9] and 13.2 min in the assay with Mus musculus [10].
On to `CC(=O)c1sc2nc3nc4c(c(-c5ccc(Cl)cc5)c3c(=O)n2c1C)CCC/C4=C/c1ccc(Cl)cc1`, for which the inhibition in assay [11] is 40.7%. For the same molecule, the result in the assay with Brain and with Kidney was Active. For the same molecule, the Activity in the assay with Mus musculus [1] amounted to 43.5%; in the assay with Rattus norvegicus [2], 39.2%; in the assay on Mus musculus [3], 49%; in the assay on Rattus norvegicus [4], 46.7%; in [12], 6.06%; in the assay with Mus musculus [5], 38.4%. Also, the Activity is 53.1% in the assay with Mus musculus [6]; 8.61 min in the assay on Mus musculus [7]; 44.2% in the assay with Rattus norvegicus [8]; 7.54 min in the assay with Mus musculus [9]; 12 min with Mus musculus [10].
For `CCSc1nc2nc3c(c(-c4ccc(Cl)cc4)c2c(=O)n1C)CCC/C3=C/c1ccc(Cl)cc1`, in assay [11], the inhibition is 31.5%. In addition, the outcome in the assay on Brain and with Kidney was Active. Also, the Activity in assay [12] was 5.3%.
Take `NNc1nc2nc3c(c(-c4ccc(Cl)cc4)c2c(=O)[nH]1)CCC/C3=C/c1ccc(Cl)cc1`: the outcome with Brain and in the assay with Kidney was Active.
`Nc1ccc(/C=C2/CCCc3c2nc2nc4s/c(=C\c5cccs5)c(=O)n4c(=O)c2c3-c2ccc(N)cc2)cc1`: the inhibition in assay [11] amounted to 25.9%. The result in the assay with Brain and with Kidney was Active. For the same molecule, the Activity in assay [12] is recorded as 6.36%.
Regarding `O=c1/c(=C/c2ccccc2)sc2nc3nc4c(c(-c5ccc(Cl)cc5)c3c(=O)n12)CCC/C4=C/c1ccc(Cl)cc1`, the inhibition in [11] worked out at 40.7%. The result in the assay on Brain and in the assay with Kidney was Active. Besides, the Activity in the assay on Mus musculus [1] was determined as 73.2%; with Rattus norvegicus [2], 42.3%; in the assay on Mus musculus [3], 76%; in the assay on Rattus norvegicus [4], 59.8%; in assay [12], 5.75%; in the assay with Mus musculus [5], 60.3%. Also, the Activity in the assay with Mus musculus [6] amounted to 77.2%; in the assay with Mus musculus [7], 10.78 min; with Rattus norvegicus [8] it was 59.3%; with Mus musculus [9] it was 9.16 min; with Mus musculus [10], 11.08 min.
Turning to `CN(C)c1ccc(/C=c2\sc3nc4nc5c(c(-c6ccc(Cl)cc6)c4c(=O)n3c2=O)CCC/C5=C/c2ccc(Cl)cc2)cc1`, the inhibition in assay [11] was 37%. Further, the result in the assay on Brain and with Kidney was Active. In addition, in assay [12], the Activity was 7.27%.
On to `CCSc1nc2nc3c(c(-c4ccc(Cl)cc4)c2c(=O)[nH]1)CCC/C3=C/c1ccc(Cl)cc1`, for which the inhibition in assay [11] came out at 37%. Besides, the outcome with Brain and with Kidney was Active. Further, the Activity in [12] is reported as 5.6%.
`O=c1[nH]c(=S)[nH]c2nc3c(c(-c4ccc(Cl)cc4)c12)CCC/C3=C\c1ccc(Cl)cc1`: the inhibition in assay [11] was 44.4%. Also, the outcome in the assay on Brain and in the assay with Kidney was Active. In assay [12], the Activity came out at 8.33%.
In the case of `O=C(CSc1nc2nc3c(c(-c4ccc(Cl)cc4)c2c(=O)[nH]1)CCC/C3=C/c1ccc(Cl)cc1)c1ccccc1`, the inhibition in assay [11] stood at 33.3%. Also, the result in the assay on Brain and in the assay with Kidney was Active. Further, the Activity in [12] is listed as 6.51%.
On to `CSC1=Nc2nc3c(c(-c4ccc(Cl)cc4)c2C(N2CCNCC2)N1)CCC/C3=C/c1ccc(Cl)cc1` (configuration not stated), for which the outcome in the assay on Brain and in the assay with Kidney was Active. The Activity with Mus musculus [1] is 49.5%; with Rattus norvegicus [2] it was 42%; in the assay with Mus musculus [3], 50%; with Rattus norvegicus [4], 43.1%; with Mus musculus [5] it was 30.5%; in the assay on Mus musculus [6] it was 49.4%. The Activity in the assay on Mus musculus [7] was determined as 10.15 min; in the assay on Rattus norvegicus [8] it was 52%; with Mus musculus [9] it was 7.93 min; in the assay on Mus musculus [10], 11.5 min.
Turning to `COc1ccc(C2NOc3c2sc2nc4nc5c(c(-c6ccc(Cl)cc6)c4c(=O)n32)CCC/C5=C/c2ccc(Cl)cc2)cc1` (configuration not stated), in [11], the inhibition came to 24.1%. For the same molecule, the outcome with Brain and in the assay on Kidney was Active. Further, the Activity in assay [12] is on record as 7.27%.
On to `COc1ccc(/C=c2\sc3nc4nc5c(c(-c6ccc(Cl)cc6)c4c(=O)n3c2=O)CCC/C5=C/c2ccc(Cl)cc2)cc1`, for which, in assay [11], the inhibition was 33.3%. Besides, the outcome with Brain and in the assay on Kidney was Active. Besides, in assay [12], the Activity was determined as 4.54%.
For the molecule `COc1ccc(NC2NC(SC)=Nc3nc4c(c(-c5ccc(Cl)cc5)c32)CCC/C4=C/c2ccc(Cl)cc2)cc1` (configuration not stated), the result with Brain and with Kidney was Active. The Activity in the assay with Mus musculus [1] was found to be 41.5%; in the assay on Rattus norvegicus [2], 25.3%; with Mus musculus [3], 52%; with Rattus norvegicus [4] it was 39.8%; in the assay with Mus musculus [5] it was 37.3%; in the assay with Mus musculus [6], 49.3%. Moreover, the Activity with Mus musculus [7] was 9.06 min; with Rattus norvegicus [8], 42.3%; with Mus musculus [9] it was 8.62 min; in the assay with Mus musculus [10] it was 9.22 min.
For `CSc1nc2nc3c(c(-c4ccc(Cl)cc4)c2c(=O)n1C)CCC/C3=C/c1ccc(Cl)cc1`, in [11], the inhibition was found to be 31.5%. In addition, the outcome with Brain and in the assay on Kidney was Active. The Activity in [12] worked out at 4.09%.
As to `C/C(=N/O)c1sc2nc3nc4c(c(-c5ccc(Cl)cc5)c3c(=O)n2c1C)CCC/C4=C/c1ccc(Cl)cc1`, the inhibition in assay [11] was 48.1%. Moreover, the result with Brain and in the assay on Kidney was Active. Moreover, the Activity in assay [12] was 7.22%.
As for `CC(=O)CSc1nc2nc3c(c(-c4ccc(Cl)cc4)c2c(=O)[nH]1)CCC/C3=C/c1ccc(Cl)cc1`, the inhibition in assay [11] turned out to be 35.2%. In addition, the outcome with Brain and with Kidney was Active. Also, the Activity in [12] amounted to 8.33%.
`Nc1ccc(/C=C2/CCCc3c2nc2nc4sc5c(n4c(=O)c2c3-c2ccc(Cl)cc2)ONC5c2cccs2)cc1` (configuration not stated): the inhibition in [11] turned out to be 29.6%. In addition, the result in the assay with Brain and with Kidney was Active. Also, the Activity in [12] amounted to 4.64%.
